Measured values: ChEMBL document CHEMBL1671655, “Anidulafungin is fungicidal and exerts a variety of postantifungal effects against Candida albicans, C. glabrata, C. parapsilosis, and C. krusei isolates” (2009)
Converted amounts (≈) assume the structure as drawn. The source made the active and inactive calls. The rule behind the calls is not given here. Starred links: 1 amine or outer side, 2 acyl side, 3 side chain; linkers in the order of their positions; H or OH if unused. Positions of bridges follow the written chain, without caps; N, C: chain ends. Non-standard residues stand in square brackets, D forms with d. Residues, ends and D or L forms follow the SMILES beside them. *: point of attachment. pTerphenylCO(4''-OnC5H11) = CCCCCOc1ccc(-c2ccc(-c3ccc(C(=O)*)cc3)cc2)cc1; Orn(4R-OH,5R-OH) = O=C([C@H](C[C@@H](O)[C@@H](O)N[*:3])N[*:1])[*:2]; hTyr(3S-OH,4S-OH) = N[C@H](C(=O)O)[C@H](O)[C@@H](O)c1ccc(O)cc1; Pro(3S-OH,4S-Me) = C[C@H]1CN[C@H](C(=O)O)[C@H]1O; Hyp = O=C(O)[C@@H]1C[C@@H](O)CN1

Experiments:
Candida parapsilosis [1] = assay: Fungicidal activity against Candida parapsilosis isolate 1 assessed as log reduction in bacterial count at 4 times MIC after drug exposure for 1 hr followed by washout measured after 48 hrs in the absence of drug by PAFE study; format: functional; settings: Lodderomyces parapsilosis
In short: (§1)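 Inoculum about 1 x 10^5 to 5 x 10^5 CFU/ml in RPMI 1640 (MOPS, pH 7.0) with drug, shaken at 35°C for 1 h. Cells were then washed and centrifuged at 1,400 x g for 10 min (3 cycles) and resuspended in warm drug-free RPMI. Samples plated on SDA at 0, 2, 4, 8, 12, 24 and 48 h; CFU counted after 48 h at 35°C. Run twice per isolate; means.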

Candida parapsilosis [2] = assay: Antifungal activity against Candida parapsilosis isolate A assessed as cell wall damage at 4 times MIC by Transmission electron microscopy; format: functional, organism-based
In short: (§2)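 Cells recovered 8 h after a 1-h drug exposure were grown on SDA for 24 h at 35°C. Colonies fixed at 4°C in 0.1 M cacodylate (pH 7.2) with 2% glutaraldehyde and 2% paraformaldehyde, ethanol-dehydrated and embedded in Lowicryl K4M. Thin sections examined by transmission EM.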

Candida albicans [3] = assay: Increase in susceptibility to calcofluor white in Candida albicans ATCC 90028 assessed as cell wall damage at 16 times MIC after 1 hr relative to control; format: functional, organism-based
In short: (§3)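 Cells recovered 8 h after a 1-h drug exposure were grown to exponential phase in YPD with 1% glucose and adjusted to OD599 0.1. Undiluted and 10-fold serially diluted cultures were spotted onto YPD plates containing calcofluor white, then incubated at 30°C for 72 h. Growth compared with no-drug control cells; triplicate.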

Candida parapsilosis [4] = assay: Antifungal activity against Candida parapsilosis isolate A assessed as time period for bacterial growth inhibition at 4 times MIC after 1 hr drug exposure; format: functional
In short: (§4)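 Inoculum of about 1 x 10^5 to 5 x 10^5 CFU/ml in MOPS-buffered RPMI (pH 7.0), shaken at 35°C and exposed to drug for 1 h. Cells then washed and centrifuged three times and resuspended in drug-free warm RPMI. Samples plated on SDA at 0, 2, 4, 8, 12, 24 and 48 h, with CFU counted after 48 h at 35°C. Run twice per isolate; values are means.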

Pichia kudriavzevii [5] = assay: Fungicidal activity against Candida krusei isolate 1 assessed as log reduction in bacterial count at 4 times MIC after 48 hrs by time-kill analysis; format: functional; settings: isolate 1, 48 h
In short: (§5)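 Isolates subcultured twice on SDA, suspended to 0.5 McFarland, giving ~1 x 10^5 to 5 x 10^5 CFU/ml in MOPS-buffered RPMI 1640 (pH 7.0) with or without drug at multiples of MIC (MIC by CLSI M27-A3). Tubes shaken at 35°C with continuous drug. Sampled at 0–48 h, diluted 10-fold and plated on SDA; CFU counted after 48 h at 35°C. Run twice per isolate; means.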

Nakaseomyces glabratus [6] = assay: Fungicidal activity against Candida glabrata isolate 1 assessed as log reduction in bacterial count at 4 times MIC after 48 hrs by time-kill analysis; format: functional; settings: isolate 1, 48 h; in short: as §5
Pichia kudriavzevii [7] = assay: Increase in susceptibility to calcofluor white in Candida krusei isolate ATCC 6258 assessed as cell wall damage at 16 times MIC after 1 hr relative to control; format: functional, organism-based; in short: as §3
Nakaseomyces glabratus [8] = assay: Fungicidal activity against Candida glabrata isolate 3 assessed as log reduction in bacterial count at 16 times MIC after 48 hrs by time-kill analysis; format: functional; settings: isolate 3, 48 h; in short: as §5
Nakaseomyces glabratus [9] = assay: Increase in susceptibility to calcofluor white in Candida glabrata isolate 3 assessed as cell wall damage at 16 times MIC after 1 hr relative to control; format: functional, organism-based; in short: as §3
Candida parapsilosis [10] = assay: Increase in susceptibility to SDS in Candida parapsilosis isolate A assessed as cell wall damage at 16 times MIC after 1 hr relative to control; format: functional, organism-based
In short: (§6)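 Cells recovered 8 h after a 1-h drug exposure were grown in YPD with 1% glucose to exponential phase and adjusted to OD599 0.1. Undiluted culture and 10-fold serial dilutions were spotted onto YPD plates containing SDS (0.01 to 0.04%), then incubated 72 h at 30°C. Growth compared with unexposed control cells; triplicate.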

Candida albicans [11] = assay: Increase in susceptibility to calcofluor white in Candida albicans isolate 1 assessed as cell wall damage at 16 times MIC after 1 hr relative to control; format: functional, organism-based; in short: as §3
Pichia kudriavzevii [12] = assay: Antifungal activity against Candida krusei isolate 1 assessed as cell wall damage at MIC by Transmission electron microscopy; format: functional, organism-based; in short: as §2
Candida parapsilosis [13] = assay: Increase in susceptibility to SDS in Candida parapsilosis isolate 1 assessed as cell wall damage at 4 times MIC after 1 hr relative to control; format: functional, organism-based; in short: as §6
Pichia kudriavzevii [14] = assay: Increase in susceptibility to calcofluor white in Candida krusei isolate ATCC 6258 assessed as cell wall damage at MIC after 1 hr relative to control; format: functional, organism-based
In short: (§7)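 Candida given a 1-h anidulafungin pulse in MOPS-buffered RPMI 1640 (pH 7.0) at 35°C, washed three times by centrifugation, and regrown drug-free. Cells collected 8 h later, grown in YPD with 1% glucose to exponential phase, and set to OD599 0.1. Undiluted culture and 10-fold dilutions (4 µl) spotted on YPD plates with calcofluor white, then 30°C for 72 h. Triplicate; compared with no-drug cells.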

Nakaseomyces glabratus [15] = assay: Antifungal activity against Candida glabrata isolate 3 assessed as time period for bacterial growth inhibition at 16 times MIC after 1 hr drug exposure; format: functional; in short: as §4
Candida parapsilosis [16] = assay: Increase in susceptibility to SDS in Candida parapsilosis isolate 1 assessed as cell wall damage at MIC after 1 hr relative to control; format: functional, organism-based; in short: as §6
Candida albicans [17] = assay: Antifungal activity against Candida albicans assessed as time period for bacterial regrowth inhibition after 1 hr drug exposure; format: functional
Candida albicans [18] = assay: Increase in susceptibility to SDS in Candida albicans ATCC 90028 assessed as cell wall damage at 4 times MIC after 1 hr relative to control; format: functional, organism-based; in short: as §6
Pichia kudriavzevii [19] = assay: Increase in susceptibility to calcofluor white in Candida krusei isolate ATCC 6258 assessed as cell wall damage at 4 times MIC after 1 hr relative to control; format: functional, organism-based; in short: as §3
Candida albicans [20] = assay: Antifungal activity against Candida albicans isolate 1 assessed as time period for bacterial growth inhibition at 16 times MIC after 1 hr drug exposure; format: functional; in short: as §4
Nakaseomyces glabratus [21] = assay: Increase in susceptibility to SDS in Candida glabrata isolate 3 assessed as cell wall damage at MIC after 1 hr relative to control; format: functional, organism-based; in short: as §6
Candida parapsilosis [22] = assay: Antifungal activity against Candida parapsilosis assessed as time period for bacterial regrowth inhibition after 1 hr drug exposure; format: functional
Candida parapsilosis [23] = assay: Fungicidal activity against Candida parapsilosis isolate 1 assessed as log reduction in bacterial count at 16 times MIC after 48 hrs by time-kill analysis; format: functional; settings: Lodderomyces parapsilosis, isolate 1, 48 h; in short: as §5
Candida parapsilosis [24] = assay: Increase in susceptibility to calcofluor white in Candida parapsilosis isolate A assessed as cell wall damage at 16 times MIC after 1 hr relative to control; format: functional, organism-based; in short: as §7
Nakaseomyces glabratus [25] = assay: Antifungal activity against Candida glabrata by NCCLS M27A broth microdilution method; format: functional
Candida parapsilosis [26] = assay: Fungicidal activity against Candida parapsilosis isolate A assessed as log reduction in bacterial count at MIC after drug exposure for 1 hr followed by washout measured after 48 hrs in the absence of drug by PAFE study; format: functional; settings: Lodderomyces parapsilosis; in short: as §1
Candida albicans [27] = assay: Antifungal activity against Candida albicans ATCC 90028 assessed as time period for bacterial growth inhibition at 16 times MIC after 1 hr drug exposure; format: functional; in short: as §4

Structure (SMILES): CCCCCOc1ccc(-c2ccc(-c3ccc(C(=O)N[C@H]4C[C@@H](O)[C@@H](O)NC(=O)[C@@H]5[C@@H](O)[C@@H](C)CN5C(=O)[C@H]([C@@H](C)O)NC(=O)[C@H]([C@H](O)[C@@H](O)c5ccc(O)cc5)NC(=O)[C@@H]5C[C@@H](O)CN5C(=O)[C@H]([C@@H](C)O)NC4=O)cc3)cc2)cc1 [ANIDULAFUNGIN] ({pTerphenylCO(4''-OnC5H11)}-[Orn(4R-OH,5R-OH)]T[Hyp][hTyr(3S-OH,4S-OH)]T[Pro(3S-OH,4S-Me)]; lactam 1-C)
- log reduction (Candida parapsilosis [1]): 2.46
- Activity (Candida parapsilosis [2]): Active
- Activity (Candida albicans [3]): Active
- Time (Candida parapsilosis [4]): 8 h
- log reduction (Pichia kudriavzevii [5]): 2.29 log CFU/ml
- log reduction (Nakaseomyces glabratus [6]): 2.77 log CFU/ml
- Activity (Pichia kudriavzevii [7]): Active
- log reduction (Nakaseomyces glabratus [8]): 3.89 log CFU/ml
- Activity (Nakaseomyces glabratus [9]): Active
- Activity (Candida parapsilosis [10]): Active
- Activity (Candida albicans [11]): Active
- Activity (Pichia kudriavzevii [12]): Active
- Activity (Candida parapsilosis [13]): Active
- Activity (Pichia kudriavzevii [14]): Active
- Time (Nakaseomyces glabratus [15]): 8 h
- Activity (Candida parapsilosis [16]): Active
- Time (Candida albicans [17]): >=12 hr
- Activity (Candida albicans [18]): Active
- Activity (Pichia kudriavzevii [19]): Active
- Time (Candida albicans [20]): 8 h
- Activity (Nakaseomyces glabratus [21]): Active
- Time (Candida parapsilosis [22]): >=12 hr
- log reduction (Candida parapsilosis [23]): 3.47 log CFU/ml
- Activity (Candida parapsilosis [24]): Active
- MIC90 (Nakaseomyces glabratus [25]): 0.06 µg/mL (≈ 0.0526 µM)
- log reduction (Candida parapsilosis [26]): 1.41
- Time (Candida albicans [27]): 8 h
